In brackets after ≈: the same amount, converted by molar mass. Activity calls are given as the source filed them. The rule behind the calls is not given here.
How the values were obtained:
[1] = tested on: Mycolicibacterium smegmatis; assay: Antibacterial activity against Mycobacterium smegmatis ATCC 14468 assessed as inhibition zone diameter at 20 mg/mL after 24 hrs by Kirby-Bauer disk diffusion assay; assay type: functional; conditions: for zone of inhibition at 20000 µg/mL: ATCC 14468, 24 h, read-out: IZ
In short: (§1)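 Disk diffusion adapted from NCCLS. M. smegmatis was pre-grown about 24 h in 7H9 with 0.2% glycerol and ADC at 37.5 °C and 160 rpm, to OD₆₀₀ 0.27. It was swabbed onto Lennox or 7H10 agar with 0.5% glycerol and OADC. DMSO solutions (20 or 10 mg/mL) or control went onto 6 mm paper disks. Plates were incubated at 37 °C for 24 h, rechecked at day 6, and zone diameters measured in mm by ruler.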

[2] = tested on: Mycolicibacterium smegmatis; assay: Antibacterial activity against Mycobacterium smegmatis ATCC 14468 assessed as inhibition zone diameter at 10 mg/mL after 24 hrs by Kirby-Bauer disk diffusion assay; assay type: functional; conditions: for zone of inhibition at 10000 µg/mL: ATCC 14468, 24 h, read-out: IZ; in short: as §1
Escherichia coli = assay: Antibacterial activity against Escherichia coli ATCC 23722 after 36 hrs visualized by MTT staining by broth macrodilution assay; assay type: functional; conditions: ATCC 23722, 36 h
In short: (§2)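 Broth macrodilution adapted from NCCLS. E. coli and B. subtilis grown in Mueller-Hinton broth; M. smegmatis in Middlebrook 7H9 with 0.2% glycerol and ADC enrichment. Inocula were set to a 0.5 McFarland standard, giving a final density of 5.0 · 10⁵ cfu/mL. Incubated at 37 °C for 36 h and the MIC recorded.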

Bacillus subtilis = assay: Antibacterial activity against Bacillus subtilis ATCC 6633 after 36 hrs visualized by MTT staining by broth macrodilution assay; assay type: functional; conditions: ATCC 6633, 36 h; in short: as §2
[3] = tested on: Mycolicibacterium smegmatis; assay: Antibacterial activity against Mycobacterium smegmatis ATCC 14468 after 36 hrs visualized by MTT staining by broth macrodilution assay; assay type: functional; conditions: ATCC 14468, 36 h; in short: as §2
[4] = target: Diacylglycerol acyltransferase/mycolyltransferase Ag85C (Mycobacterium tuberculosis) (UniProt P9WQN9); assay: Inhibition of mycolyltransferase activity of Mycobacterium tuberculosis antigen 85C by UV-visible absorption spectroscopy
Chain of Diacylglycerol acyltransferase/mycolyltransferase Ag85C (Mycobacterium tuberculosis) (P9WQN9 whole entry): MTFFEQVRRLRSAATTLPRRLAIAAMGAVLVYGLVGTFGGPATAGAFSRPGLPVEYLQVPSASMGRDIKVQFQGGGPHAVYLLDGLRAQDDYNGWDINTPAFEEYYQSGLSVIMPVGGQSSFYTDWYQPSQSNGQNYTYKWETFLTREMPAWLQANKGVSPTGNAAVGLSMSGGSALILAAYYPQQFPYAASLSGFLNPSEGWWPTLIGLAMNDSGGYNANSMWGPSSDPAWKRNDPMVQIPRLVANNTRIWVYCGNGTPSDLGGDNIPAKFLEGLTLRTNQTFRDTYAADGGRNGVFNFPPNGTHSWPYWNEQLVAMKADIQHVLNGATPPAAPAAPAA
In short: (§3)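 Purified ag85C (M. tuberculosis) in 10 mM Tris–HCl pH 7.5, 2 mM EDTA, 1 mM DTT, added to start the reaction. The mix holds sodium phosphate buffer, β-glucosidase, dextrose and the glucose-based p-nitrophenyl substrate analogue (stock 0.1–2.5 mM, in 10% v/v DMSO); test compound is added in DMSO. The coupled release of p-nitrophenolate is read at 405 nm every 20 s for 1 h, and activity is compared by the slopes.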

[5] = target: Diacylglycerol acyltransferase/mycolyltransferase Ag85C (Mycobacterium tuberculosis) (UniProt P9WQN9); assay: Inhibition of mycolyltransferase activity of Mycobacterium tuberculosis antigen 85C at 1 to 20 mM by UV-visible absorption spectroscopy; in short: as §3

Compound | Activity [1] | Activity [2] | MIC (Escherichia coli) [mg/L] | MIC (Bacillus subtilis) [mg/L] | MIC [3] [mg/L] | Activity [4] | zone of inhibition at 20000 µg/mL [1] [mm] | zone of inhibition at 10000 µg/mL [2] [mm] | Activity [5]
CCCCCCSC[C@H]1O[C@@H](OC)[C@@H](O)[C@@H]1O | inactive | inactive | > 1020 | > 1020 | 1020 (≈ 3.87 mM) | Active |  |  | 
CCCCSC[C@H]1O[C@H](OC)[C@@H](O)[C@@H]1O | inactive | inactive | > 1020 | > 1020 | > 1020 |  |  |  | 
CCCCCCCCSC[C@H]1O[C@@H](OC)[C@@H](O)[C@@H]1O |  |  | > 1020 | 512 (≈ 1.75 mM) | 512 (≈ 1.75 mM) | Active | 13.5 | 7.5 | 
NNC(=O)c1ccncc1 [ISONIAZID] |  |  |  |  | 2 (≈ 0.0146 mM) |  |  |  | 
CCCCSC[C@H]1O[C@@H](OC)[C@@H](O)[C@@H]1O | inactive | inactive | > 1020 | > 1020 | > 1020 |  |  |  | inactive
CCCCCCCCSC[C@H]1O[C@H](OC)[C@@H](O)[C@@H]1O |  |  | > 1020 | 128 (≈ 0.438 mM) | 256 (≈ 0.875 mM) | Active | 17.5 | 14.5 | 
CCCCCCSC[C@H]1O[C@H](OC)[C@@H](O)[C@@H]1O | inactive | inactive | > 1020 | > 1020 | 1020 (≈ 3.87 mM) | Active |  |  | 
